Source: PubChem BioAssay (several laboratories)
Casp6 inh – human caspase-6 inhibitors, primary screen, biochemical, VEID-R110 fluorescence, single point, set 2 | purified caspase-6, Z-VEID-R110 cleavage fluorescence | P55212 | 350,000 tested, 0.53% active | AID 686996, 2013 | inhibition, % at 12.5 µM;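 active = mean inhibition across replicates at least about 35%, with every replicate also reaching that limit, limit read from the data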;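 also: 0% = median of neutral control wells and 100% = no fluorescence left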
NSD2 inh – NSD2 histone methyltransferase inhibitors, primary screen, biochemical, AlphaScreen, single concentration, set 2. Histone-lysine N-methyltransferase NSD2 (Homo sapiens), O96028. NSD2 peptide methylation, 120 min. inhibition, % at 12.5 µM. 310,000 tested, 0.54% active; in the data active = inhibition above about 50%
Target sequence (O96028 whole entry, looked up): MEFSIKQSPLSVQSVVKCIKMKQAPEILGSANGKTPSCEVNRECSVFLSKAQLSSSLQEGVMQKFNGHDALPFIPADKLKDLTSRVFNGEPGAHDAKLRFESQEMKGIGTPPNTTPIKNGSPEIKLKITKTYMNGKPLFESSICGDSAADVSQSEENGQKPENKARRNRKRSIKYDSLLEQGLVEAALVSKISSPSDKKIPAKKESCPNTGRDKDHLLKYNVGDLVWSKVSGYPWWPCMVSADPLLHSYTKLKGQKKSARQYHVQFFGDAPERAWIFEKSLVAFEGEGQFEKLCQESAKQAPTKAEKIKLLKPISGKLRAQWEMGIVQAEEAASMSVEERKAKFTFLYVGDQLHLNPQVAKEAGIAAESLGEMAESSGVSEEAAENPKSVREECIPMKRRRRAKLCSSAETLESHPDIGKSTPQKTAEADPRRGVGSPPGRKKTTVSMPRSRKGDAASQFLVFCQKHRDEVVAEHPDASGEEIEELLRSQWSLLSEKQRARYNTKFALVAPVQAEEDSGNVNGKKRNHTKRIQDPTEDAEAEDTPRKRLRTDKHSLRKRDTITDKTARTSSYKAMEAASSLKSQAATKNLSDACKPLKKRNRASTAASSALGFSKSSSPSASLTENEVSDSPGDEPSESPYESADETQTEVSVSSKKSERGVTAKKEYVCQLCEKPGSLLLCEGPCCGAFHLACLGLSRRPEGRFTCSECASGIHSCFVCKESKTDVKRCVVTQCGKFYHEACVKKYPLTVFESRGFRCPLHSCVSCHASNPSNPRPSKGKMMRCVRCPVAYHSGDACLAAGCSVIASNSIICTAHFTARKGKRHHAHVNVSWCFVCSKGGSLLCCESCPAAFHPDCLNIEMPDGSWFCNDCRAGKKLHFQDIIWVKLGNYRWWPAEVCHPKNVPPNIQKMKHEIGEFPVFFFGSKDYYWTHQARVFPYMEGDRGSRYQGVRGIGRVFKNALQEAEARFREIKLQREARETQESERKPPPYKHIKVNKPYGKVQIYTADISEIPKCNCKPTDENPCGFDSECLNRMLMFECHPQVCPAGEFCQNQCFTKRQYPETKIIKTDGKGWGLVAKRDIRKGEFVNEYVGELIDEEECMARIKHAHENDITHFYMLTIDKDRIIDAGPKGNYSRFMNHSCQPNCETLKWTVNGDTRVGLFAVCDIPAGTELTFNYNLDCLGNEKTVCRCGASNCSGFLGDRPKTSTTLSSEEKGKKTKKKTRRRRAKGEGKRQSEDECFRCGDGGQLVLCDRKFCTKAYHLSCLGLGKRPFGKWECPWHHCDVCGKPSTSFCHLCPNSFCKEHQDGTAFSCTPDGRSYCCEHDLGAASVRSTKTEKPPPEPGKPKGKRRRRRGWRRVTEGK
LEDGF integ inh – blockers of LEDGF/p75-dependent integrase strand transfer – biochemical, TR-FRET, high throughput, primary screen. HIV-1 integrase (with human LEDGF/p75). TR-FRET IN-LEDGF/p75 DNA integration, Eu/Cy5. inhibition, % at 3.7 µM. 370,000 tested, 0.64% active;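 active = inhibition above the screen-wide mean plus 3 SD, cut at about 13% in these data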;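 also: signal is the Cy5 over europium emission ratio at 671 and 618 nm; 0% = plate median of compound wells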
MBD2 DNA inh – inhibitors of MBD2 binding to methylated DNA, primary screen, biochemical, TR-FRET, DNA-binding domain, human | inhibition, % at 4.4 µM | AID 686964, 2013 | Methyl-CpG-binding domain protein 2 (Homo sapiens), Q9UBB5 | MBD2 binding to methylated oligonucleotide | 370,000 tested, 0.31% active; in the data active = inhibition above about 13%
UHRF1 binding – UHRF1 methylated DNA binding inhibitors, primary screen, counter-screen for MBD2 inhibitor project, biochemical, TR-FRET, human UHRF1, single concentration; E3 ubiquitin-protein ligase UHRF1 (Homo sapiens), Q96T88; 370,000 tested, 0.75% active; inhibition, % at 4.4 µM; UHRF1 binding to methylated oligo; in the data active = inhibition above about 21%;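 also: UHRF1 SRA domain binding a hemimethylated CpG hairpin DNA probe; 0% = median of test compound wells and 100% = reference inhibitor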
TDP2 inh – human TDP2 enzyme inhibitors, primary screen, biochemical, epi absorbance, recombinant enzyme; 370,000 tested, 0.34% active; T5PNP hydrolysis, p-nitrophenol absorbance 415 nm; Tyrosyl-DNA phosphodiesterase 2 (Homo sapiens), O95551; inhibition, % at 12.8 µM;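 active = inhibition above the mean of all tested compounds plus 3 SD, set per campaign, cut at about 25% in these data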;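 also: 0% = DMSO with enzyme and 100% = buffer with substrate but no TDP2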
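Assay system: recombinant human TDP2 / Reagent: T5PNP substrate at 5 mM, a TopII-DNA adduct mimic / Measured by: epi absorbance from released p-nitrophenol / Evaluation: % inhibition relative to enzyme-containing and enzyme-free wells / Control set: enzyme-free and DMSO wells / Replicates: each compound tested once, singlicate / Schedule: enzyme reaction with compound for 2 h at 37 °C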
TDP2 confirm – human TDP2 enzyme inhibitors, retest, confirmation, biochemical, epi absorbance, recombinant enzyme. 1,100 tested, 22% active. inhibition, % at 12.8 µM. absorbance read-out. shares compounds with TDP2 inh; in the data active = inhibition above about 25%;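 also: 0% = vehicle with enzyme and 100% = no enzyme buffer only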
* marks the source's active call; other numbers are inactive results; x = no result given. Hits are enriched below; roughly 1.9% of the tested compounds scored in any of these assays.

SMILES | Casp6 inh | NSD2 inh | LEDGF integ inh | MBD2 DNA inh | UHRF1 binding | TDP2 inh | TDP2 confirm
CN(C(=O)/C=C/c1ccc2c(c1)OCO2)c1ccccc1 | 4 | 0 | -5 | 7 | 15 | -8 | x
CN1C[C@@H]2[C@H](c3ccccc31)[C@@H](CO)N2Cc1ccccc1F | -6 | x | x | x | x | x | x
CS(=O)(=O)c1nc(S(=O)(=O)c2ccc(Cl)cc2)c(NCCCN2CCOCC2)s1 | -1 | 1 | 2 | 2 | -3 | 27* | 1
CCN1/C(=C/c2ccc3cc(C)ccc3[n+]2CC)Sc2ccccc21 | 1 | 45 | 1 | -1 | -42 | -2 | x
COc1ccc(-n2c(N)c(C(=O)NCc3ccco3)c3nc4ccccc4nc32)cc1 | x | -9 | 6 | -9 | -7 | 27* | 3
Cc1cc(-c2ccccc2)nc2oc(C(=O)NN)c(N)c12 | -1 | 8 | -2 | -2 | -9 | 30* | 6
COC(=O)C[C@H]1C=C[C@H](NS(=O)(=O)c2ccc(OC)cc2)[C@@H](CO)O1 | 0 | x | x | x | x | x | x
C[C@@H]1CN([C@@H](C)CO)C(=O)Cc2cc(NS(=O)(=O)c3cccs3)ccc2O[C@H]1CN(C)Cc1ccc(-c2ccccc2)cc1 | 1 | x | x | x | x | x | x
Cc1ccc(NC(=O)COCC(=O)Nc2ccc(C)cc2)cc1 | -3 | -2 | 7 | 0 | -3 | -3 | x
Cc1ccc(S(=O)(=O)N2CCC(C(=O)NCCCN3CCOCC3)CC2)cc1C | 60* | -1 | -1 | -3 | -2 | 30* | 5
CCCCNc1cc(NC(C)=O)cc2cc(OC)c(OC)cc12 | x | x | -4 | -3 | -2 | 30* | 29*
CCOP(=O)(OCC)C(NC(=O)Nc1ccc(Cl)cc1)C(N)=O (configuration not stated) | x | -3 | 1 | -6 | 3 | 45* | -5
CC(C)CN(C(=O)CCc1ccccc1Cl)c1c(N)n(Cc2ccccc2)c(=O)[nH]c1=O | 0 | -3 | 1 | 1 | -2 | 27* | -5
Cc1noc(C)c1S(=O)(=O)Nc1ccc2c(c1)CC(=O)N([C@@H](C)CO)C[C@H](C)[C@@H](CN(C)C(=O)NC1CCCCC1)O2 | -1 | x | x | x | x | x | x
Cc1ccc(S(=O)(=O)N(C)C[C@H]2Oc3c(NC(=O)Nc4ccccc4)cccc3C(=O)N([C@@H](C)CO)C[C@H]2C)cc1 | 0 | x | x | x | x | x | x
O=[N+]([O-])c1cccc(-c2nc(NCc3ccccc3)c3ccccc3n2)c1 | x | -2 | 2 | 1 | 2 | -8 | x
COc1cc(C(C)=O)ccc1OCC(O)CN1CCN(c2ccccn2)CC1 (configuration not stated) | -1 | -1 | -1 | 0 | -2 | 26* | -1
O=S(=O)(NC1CCSc2ccccc21)c1ccc(Cl)nc1 (configuration not stated) | -1 | 0 | 2 | 2 | -4 | 28* | -1
O=S(=O)(Nc1c(S(=O)(=O)c2ccccc2)c2nc3ccccc3nc2n1C1CCCCC1)c1ccccc1 | 41* | 141* | 33* | 2 | 8 | 89* | 84*
O=C(Cc1ccc(S(=O)(=O)N2CCOCC2)s1)Nc1cc(C(F)(F)F)cc(C(F)(F)F)c1 | 3 | 17 | 4 | 1 | 0 | -3 | x
CC(C)(C)c1ccc(C(=O)NCCCNC(=O)c2ccco2)cc1 | 4 | -1 | 0 | -2 | -1 | 28* | -9
